In one series the test system is HCT116 cells. Put plainly: In vitro cytotoxicity, 72 h treatment. In kind it is cell-based. The note with it: Homo sapiens, HCT-116, 72 h.
In another series the test system is Colo 205 cells. Put plainly: In vitro cytotoxicity, 72 h treatment. In kind it is cell-based. To be noted: Homo sapiens, COLO 205, 72 h.
Series [1] relates to subcutaneous HCT-116 xenograft. Kind of series: Tumor regression in subcutaneous HCT-116 xenograft model. In kind it is in vivo, mice.
For series [2] the following is noted: cited from earlier work.
A short description of series [3]: Pyrene fluorescence assay. The series is classed as physicochemical. In short, it runs like this: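 Pyrene served as fluorescent probe across a dilution series of polypeptide or conjugate. The I₁/I₃ ratio (370−373 nm peak over 381−384 nm peak) was plotted against polypeptide concentration. CAC was taken from the sigmoidal transition, which reflects nanoparticle disassembly and release of pyrene into the aqueous phase.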

This is an account of results in PMC6178977 (Advanced functional materials, 2017).

What is called IC50 is the concentration at which inhibition is half-maximal. The low end stands for inhibition by little substance, the high end for a need for much substance. As to `Nc1ccn([C@@H]2O[C@H](CO)[C@@H](O)C2(F)F)c(=O)n1` [GEM, gemcitabine], the figures for the concentration for half-maximal inhibition (IC50) with HCT116 cells and in the series on Colo 205 cells were 0.0041 µM and 0.0464 µM, respectively. In series [1] (12 days after treatment), the “tumor volume lower than PBS treated animals” value was ~ 3 fold. In series [1] (HCT-116 xenograft, 25 mg.kg^−1 day 0, 2, 4, Kaplan–Meier, n=6), this compound showed a median survival time of 21 days. In addition, the plasma half-life in series [2] is recorded as ~ 10 minutes.
As to (VPGAG)160–(YG)6–(CGG)8 [ATBP], the “CAC (critical aggregation concentration)” value in series [3] worked out at 3.6 µM.
